Activity calls are given as the source filed them. The calls are words filed in the database; no cut-off is given here.

The nature of data set [1]: Drug level in DMSO-d6 treated with capsicodendrin at 2 mg measured after 1 hr by 1H-NMR spectra analysis. The class given is physicochemical.
For data set [2], the system named is K562. Description: Growth inhibition of human K562 cells after 72 hrs in presence of GSH synthesis inhibitor buthionine sulfoximine by Beckman coulter counting method. The class given is functional, cell-based. Conditions: K562, 72 h. Summed up: (§1)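 K562 cells in DMEM + 10% FBS, preincubated 40 h with or without BSO 50 μM, then seeded at 100 000 cells/mL. Exposed to CPCD or DMSO at 37 °C, 5% CO2; growth assessed after 48 h per figure legend (72 h per methods). Cell number read on a Coulter counter; IC50 calculated from growth curves. Mean ± SEM of 3–4 separate-day runs.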

Data set [3] concerns HL-60. In words: Growth inhibition of human HL60 cells after 72 hrs in presence of GSH synthesis inhibitor buthionine sulfoximine by Beckman coulter counting method. The note with it: HL-60, 72 h. Format: functional, cell-based. The gist of the method: (§2)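 HL-60 cells in complete RPMI, preincubated 40 h with or without BSO 50 μM, then seeded at 100 000 cells/mL. Treated with CPCD (0.1, 0.2, 0.5 μM) or DMSO (1%) for 72 h at 37 °C, 5% CO2. Cells counted on a Coulter counter; IC50 taken from growth curves. Mean ± SEM of 3–4 separate-day experiments.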

For data set [4], the system named is HL-60. In words: Growth inhibition of human HL60 cells after 72 hrs by Beckman coulter counting method. The class given is functional, cell-based. The note with it: HL-60, 72 h. Summed up:
as §2

Data set [5] concerns HL-60. In words: Growth inhibition of human HL60 cells at 0.2 to 0.5 uM after 48 hrs in presence of GSH synthesis inhibitor buthionine sulfoximine by Beckman coulter counting method. The class given is functional, cell-based.
Data set [6] relates to HL-60. Description: Induction of apoptosis in human HL60 cells assessed as change in morphology at 0.2 to 0.5 uM after 48 hrs in presence of GSH synthesis inhibitor buthionine sulfoximine by […]. The class given is functional, cell-based. Summed up: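 HL-60 cells seeded at 100 000 cells/mL; for line 11, first held 40 h ± BSO 50 μM. Exposed to CPCD 0.1–0.5 μM or 0.1% DMSO for 48 h or 48 and 72 h. Washed pellets stained 20 min in the dark at room temperature with Hoechst 33342 (0.013 mg/mL). Fluorescence microscopy; 100–200 cells scored for apoptotic nuclear morphology.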

In data set [7] the test system is K562. Description: Growth inhibition of human K562 cells after 72 hrs by Beckman coulter counting method. The class given is functional, cell-based. The note with it: K562, 72 h. Summed up:
as §1

The test system of data set [8] is HL-60. In words: Cytotoxicity against human HL60 cells assessed as cell death at 0.2 to 0.5 uM after 48 hrs in presence of GSH synthesis inhibitor buthionine sulfoximine by trypan blue dye exclusion method. Format: functional, cell-based. Summed up:
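HL-60 cells (RPMI-1640 + 15% FBS, 37 °C, 5% CO2) seeded at 100 000 cells/mL. For line 1, cells were first held 40 h ± BSO 50 μM. They were then exposed to CPCD 0.1–0.5 μM or DMSO for 48 h or 48 and 72 h. Cells were mixed 1:1 with trypan blue and % blue-positive cells counted on a hemocytometer. Mean ± SEM of 3–9 separate-day runs.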

Data set [9] has as its system HL-60. In words: Induction of DNA damage in human HL60 cells assessed as increase in DNA strand breaks at 2 to 5 uM after 1 hr in presence of GSH synthesis inhibitor buthionine sulfoximine by SYBR green dye based comet assay. The class given is functional, cell-based. The gist of the method: (§3)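 HL-60 cells (100 000 cells/mL), ±BSO 50 μM for 40 h, moved into HEPES/glucose/salt buffer pH 7.4. Treated 1 h at 37 °C with CPCD 0.5–5 μM or 0.2% DMSO. Cells embedded in low-melt agarose, lysed, held at pH 13, then electrophoresed 30 min at 21 V/cm. SYBR Gold staining; Olive tail moment scored from ≥100 cells. Mean ± SEM of 5 runs.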

The test system of data set [10] is HL-60. Description: Induction of DNA damage in human HL60 cells assessed as increase in DNA strand breaks at 0.5 to 5 uM after 1 hr by SYBR green dye based comet assay. The class given is functional, cell-based. The gist of the method: as §3
For data set [11], the system named is HL-60. Description: Induction of reactive oxygen species generation in human HL60 cells at 1 to 5 uM measured at 2 mins interval for 1 hr by DCFH-DA staining-based fluorescence assay. Format: functional, cell-based. The gist of the method:
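HL-60 cells (1 × 10^6/mL) loaded with DCFH-DA 2 μM in HEPES buffer for 30 min at 37 °C, washed, then treated with vehicle, CPCD 1–5 μM or H2O2 25 μM. Fluorescence read every 2 min up to 1 h, in triplicate wells. Rate expressed as fluorescence units per min.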

The nature of data set [12]: Displacement of ThioGlo4 from glutathione measured after 8 hrs by fluorescence assay. The note with it: read-out: Kd(app). The gist of the method:
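GSH (5 μM) incubated with CPCD 0.5–100 μM in 1× PBS for 8 h at 37 °C. ThioGlo IV (10 μM) added to diluted aliquots; unreacted GSH quantified by fluorescence, excitation 400 nm, emission 465 nm.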

As for `CC(=O)O[C@@H]1C=C(C=O)[C@](O)(C=O)[C@@]2(C)CCCC(C)(C)[C@H]12` [CINNAMODIAL], the Drug metabolism entry in data set [1] is “Metabolite_Detected”.

As for `CC(=O)O[C@@H]1C=C([C@H]2O[C@@H]3OC(O)C4=C[C@@H](OC(C)=O)[C@H]5C(C)(C)CCC[C@]5(C)[C@]43O2)[C@](O)(C=O)[C@@]2(C)CCCC(C)(C)[C@H]12` (some centres not stated), the IC50 lay in the range of 180 to 210 nM in the data set with K562 [2], 70 to 90 nM in the data set with HL-60 [3], 200 to 270 nM in the data set with HL-60 [4] and 360 to 480 nM with K562 [7]. For the same compound, in the data set with HL-60 [5], the “growth inhibition (GI)” value is “Active”. In addition, the result in the data set on HL-60 [6], in the data set with HL-60 [8], with HL-60 [9] and with HL-60 [10] was Active. Besides, the outcome in the data set on HL-60 [11] was inactive. In addition, the Kd in [12] was 7200 nM.

The IC50 is the concentration that inhibits the measured activity by half.

The record behind these values is ChEMBL document CHEMBL4251661, “Capsicodendrin from Cinnamosma fragrans Exhibits Antiproliferative and Cytotoxic Activity in Human Leukemia Cells: Modulation by Glutathione” (J Nat Prod, 2018).
